Measured values: ChEMBL document CHEMBL4732180, “Discovery of novel positive allosteric modulators of the α7 nicotinic acetylcholine receptor: Scaffold hopping approach” (Eur J Med Chem, 2021)

Legend:
[1] = Intrinsic clearance in human liver microsome at 1 to […] up to 40 mins; assay type: ADME; conditions: liver microsomes, dose 1-2.5 µM, read-out: CLH
[2] = Intrinsic clearance in mouse liver microsome at 1 to […] up to 40 mins; assay type: ADME; conditions: liver microsomes, dose 1-2.5 µM, read-out: CLH
[3] = Intrinsic clearance in rat liver microsome at 1 to […] up to 40 mins; assay type: ADME; conditions: liver microsomes, dose 1-2.5 µM, read-out: CLH
[4] = Apparent permeability across apical to basolateral side in vinblastine-treated human Caco2 cells at 10 uM after 180 mins by HPLC or UHPLC-MS/MS analysis; assay type: ADME; conditions: Caco-2
Procedure, shortened: (§1)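 Vinblastine-selected Caco-2 (VB-Caco-2) monolayers with high P-gp expression. Compound at 1 or 10 µM, measured apical-to-basolateral and basolateral-to-apical in HBSS with 25 mM HEPES. pH 7.4 on both sides, 37 °C, 120 rpm shaking, up to 180 min with compound-specific duration. Quantified by HPLC or UHPLC-MS/MS; PDR = Papp B-A / Papp A-B.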

[5] = AUC (0 to 5 hrs) in Wistar rat plasma at 3 mg/kg, iv up to 5 hrs by HPLC-MS/MS analysis; assay type: ADME, organism-based; set-up: route intravenous, dose 3 mg/kg, time <=5
[6] = AUC (0 to 5 hrs) in Wistar rat plasma at 3 mg/kg, po up to 5 hrs by HPLC-MS/MS analysis; assay type: ADME, organism-based; set-up: route oral, dose 3 mg/kg, time <=5
[7] = AUC (0 to 5 hrs) in Wistar rat brain at 3 mg/kg, po up to 5 hrs by HPLC-MS/MS analysis; assay type: ADME, organism-based; set-up: route oral, dose 3 mg/kg, time <=5
[8] = Lipophilicity, logP of compound; assay type: physicochemical; conditions: octanol/water
[9] = Clearance in Wistar rat plasma at 3 mg/kg, iv up to 5 hrs by HPLC-MS/MS analysis; assay type: ADME, organism-based
[10] = Volume of distribution in Wistar rat plasma at 3 mg/kg, iv up to 5 hrs by HPLC-MS/MS analysis; assay type: ADME, organism-based
[11] = Half life in Wistar rat plasma at 3 mg/kg, iv up to 5 hrs by HPLC-MS/MS analysis; assay type: ADME, organism-based
[12] = Cmax in Wistar rat plasma at 3 mg/kg, po up to 5 hrs by HPLC-MS/MS analysis; assay type: ADME, organism-based; set-up: route oral, dose 3 mg/kg, time <=5
[13] = Cmax in Wistar rat brain at 3 mg/kg, po up to 5 hrs by HPLC-MS/MS analysis; assay type: ADME, organism-based; set-up: route oral, dose 3 mg/kg, time <=5
[14] = Tmax in Wistar rat plasma at 3 mg/kg, po up to 5 hrs by HPLC-MS/MS analysis; assay type: ADME, organism-based
[15] = Tmax in Wistar rat brain at 3 mg/kg, po up to 5 hrs by HPLC-MS/MS analysis; assay type: ADME, organism-based
[16] = Apparent permeability across apical to basolateral side in vinblastine-treated human Caco2 cells at 1 uM after 180 mins by HPLC or UHPLC-MS/MS analysis; assay type: ADME; conditions: Caco-2; procedure, shortened: as §1

| Compound | microsomal CLint at […] [1] [µL/min/mg] | microsomal CLint at […] [2] [µL/min/mg] | microsomal CLint at […] [3] [µL/min/mg] | Papp A→B at 3 h, 10 µM [4] [×10⁻⁶ cm/s] | AUC(0-t) [5] [ng·h/mL] | AUC(0-t) [6] [ng·h/mL] | AUC(0-t) [7] [ng·h/mL] | logP [8] | clearance [9] [mL/min/kg] | Vd [10] [L/kg] | half-life [11] [h] | Cmax [12] [ng/mL] | Cmax [13] [ng/mL] | Tmax [14] [h] | Tmax [15] [h] | Papp A→B at 3 h, 1 µM [16] [×10⁻⁶ cm/s] |
| --- | --- | --- | --- | --- | --- | --- | --- | --- | --- | --- | --- | --- | --- | --- | --- | --- |
| NS(=O)(=O)c1ccc(-c2cc(C(=O)N3CC4CC4C3)nn2-c2ccc(Cl)cc2)cc1 (stereo not given) | 4 | 5 | 10 | 18 | 3490 | 134 | 158 | 3.1 | 14.1 | 1.17 | 0.97 | 31.6 | 36.8 | 2 | 2 |  |
| CCC(=O)c1cc(-c2ccc(S(N)(=O)=O)cc2)n(-c2ccc(Cl)cc2)n1 | 18 | 16 | 20 | 20 |  |  |  | 3.8 |  |  |  |  |  |  |  |  |
| CCC(=O)c1cc(-c2ccc(Cl)cc2)n(-c2ccc(S(N)(=O)=O)cc2)c1C | 3 | 26 | 10 |  |  |  |  | 4.7 |  |  |  |  |  |  |  | 9 |
